≈ marks a conversion by molar mass, not a printed value. Calls of active or inactive are those of the source. The rule behind the calls is not given here.
Columns and labels:
Staphylococcus aureus [1] = test: Antibacterial activity against methicillin-resistant Staphylococcus aureus assessed as increase in number of bacteria at 2 times MIC measured at 3 hrs; assay type: functional, organism-based
In short: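 Cells washed three times in sterile saline by centrifugation, moved to fresh TSB at 37 °C. Viable counts plated on TSB agar at 2–17 h. PCE = t − c, the time for a 1-log rise in treated versus control. Run twice.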

Staphylococcus aureus [2] = test: Antibacterial activity against methicillin-resistant Staphylococcus aureus measured for 15 days; assay type: functional, organism-based; conditions: time 15.0 day
In short: (§1)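 Resistance development: MRSA serially subcultured in fresh medium starting from the initial MIC. MIC reassessed every 24 h over 24 days, alongside a reference antibiotic given in twofold dilutions.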

Escherichia coli [3] = test: Bactericidal activity against Escherichia coli assessed as inhibition of bacterial growth at 3 times MIC incubated for 24 hrs by time kill assay; assay type: functional, organism-based
In short: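 Time-kill assay: E. coli was precultured for […] at 37 °C and adjusted to about 2 × 10^6 CFU mL−1. It was exposed to 3× MIC at 37 °C with shaking. Samples were taken at 0.5–13 h, serially 10-fold diluted in PBS and plated on Mueller–Hinton agar, and colonies were counted after 24 h at 37 °C. Run in duplicate.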

Cell membrane [4] = test: Induction of cell membrane integrity in methicillin-resistant Staphylococcus aureus assessed as increase in K+ efflux at 3 times MIC by absorption spectrophotometric analysis; assay type: subcellular
In short: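 K+ leakage: mid-log MRSA (6 h) resuspended in 10 mM HEPES (pH 7.3)/5 mM glucose at ~2 × 10^6 CFU mL-1. Incubated with compound at 3× MIC at 37 °C for various times, PBS control. Supernatant K+ measured by atomic absorption spectrophotometry. Duplicate.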

Pseudomonas aeruginosa = test: Antibacterial activity against drug sensitive Pseudomonas aeruginosa PAO1 assessed as reduction in bacterial growth by broth microdilution method; assay type: functional
In short: (§2)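 MICs were determined by standard twofold serial broth microdilution in lysogeny broth (LB) medium.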

Enterococcus = test: Antibacterial activity against vancomycin-resistant Enterococcus assessed as reduction in bacterial growth by broth microdilution method; assay type: functional
In short: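 Twofold serial dilution (microdilution) MIC in lysogeny broth (LB) medium against drug-resistant strains: MRSA USA300, vancomycin-resistant Enterococci, Klebsiella pneumoniae.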

Staphylococcus aureus [5] = test: Antibacterial activity against methicillin-resistant Staphylococcus aureus measured for 9 days; assay type: functional, organism-based; conditions: time 9.0 day; in short: as §1
Escherichia coli [6] = test: Antibiofilm activity against Escherichia coli assessed as reduction in number of viable cells at 8 times MIC incubated for 24 hrs; assay type: functional, organism-based
Escherichia coli [7] = test: Antibiofilm activity against Escherichia coli assessed as reduction in number of viable cells at 2 times MIC incubated for 24 hrs; assay type: functional, organism-based
In short: (§3)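 E. coli was grown to mid-log phase and adjusted to 2 × 10^6 CFU mL−1. Biofilms were grown for 48 h, then the spent medium was removed and loose cells were washed off with PBS. Compound was added at MIC, 2× MIC or 4× MIC for 24 h, with a sterile-medium control. Biofilms were dispersed with trypsin–EDTA, 10-fold dilutions were plated, and colonies were counted after 24 h as log10 CFU mL−1.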

Staphylococcus aureus [8] = test: Bactericidal activity against methicillin-resistant Staphylococcus aureus assessed as reduction in colony forming unit at 3 times MIC […] by time kill assay; assay type: functional
Cell membrane [9] = test: Induction of cell membrane depolarization in Escherichia coli assessed as increase in fluorescence intensity at 3 times of MIC measured up to 15 hrs by DiSC3-5 dye based fluorescence analysis; assay type: subcellular
In short: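 Mid-log E. coli (6 h culture) was resuspended in 100 mM KCl, 5 mM HEPES pH 7.3 and 5 mM glucose (1:1:1). Cells were loaded with DiSC3(5) at 8 μM final for 80 min at 37 °C, then exposed to 3× MIC. Fluorescence was read at ex 622 nm / em 670 nm, with a water control.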

Staphylococcus aureus [10] = test: Antibacterial activity against drug sensitive Staphylococcus aureus RN4220 assessed as reduction in bacterial growth by broth microdilution method; assay type: functional; in short: as §2
MCF7 = test: Cytotoxicity against human MCF7 cells assessed as inhibition of cell growth incubated for 24 hrs by MTT assay; assay type: functional, cell-based; conditions: MCF7, 24 h
In short: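 MTT assay with 24 h exposure of cells to the samples. IC50 is the concentration giving 50% growth inhibition, reported as mean ± S.D. of three independent experiments.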

Escherichia coli [11] = test: Antibacterial activity against Escherichia coli measured for 9 days; assay type: functional, organism-based; conditions: time 9.0 day
In short: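 E. coli was serially subcultured in fresh medium, starting from the initial MIC. The MIC was redetermined every 24 h. A reference antibiotic was tested in parallel by twofold dilution. The regimen ran for 24 days in total.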

Staphylococcus aureus [12] = test: Antibiofilm activity against Methicillin-resistant Staphylococcus aureus assessed as reduction in number of viable cells at 3 times MIC incubated for 24 hrs; assay type: functional, organism-based
In short: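 Biofilm eradication: mid-log MRSA at 2 × 10^6 CFU mL-1 grown 48 h to form biofilms, then washed with PBS. Biofilms exposed to compound at MIC, 2× or 3× MIC for 24 h; medium-only control. Biofilms dispersed with trypsin–EDTA, serial 10-fold dilutions plated, colonies counted after 24 h, expressed as log10 CFU mL-1.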

Staphylococcus aureus [13] = test: Bactericidal activity against methicillin-resistant Staphylococcus aureus at 2 times MIC incubated for 24 hrs by time kill assay; assay type: functional, organism-based
In short: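 Time-kill: MRSA grown 24 h at 37 °C, adjusted to ~2 × 10^6 CFU mL-1, exposed at 2× or 3× MIC with shaking at 37 °C. Aliquots taken at 0.5–13 h, serially diluted 10-fold in PBS, plated on Mueller–Hinton agar, counted after 24 h at 37 °C. Duplicate.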

Escherichia coli [14] = test: Antibiofilm activity against Escherichia coli assessed as reduction in number of viable cells at 4 times MIC incubated for 24 hrs; assay type: functional, organism-based; in short: as §3

## CC(C)(C)c1ccc(CCNc2nc3ccccc3nc2N)cc1
Staphylococcus aureus [1]
  Activity: Active
Staphylococcus aureus [2]
  Activity: Active
Escherichia coli [3]
  Activity: Active
Cell membrane [4]
  Activity: Active
Pseudomonas aeruginosa
  MIC: 64 µg/mL (≈ 200 µM)
Enterococcus
  MIC: > 128 µg/mL
Staphylococcus aureus [5]
  Activity: Active
Escherichia coli [6]
  Activity: Active
Escherichia coli [7]
  Activity: Active
Staphylococcus aureus [8]
  Activity: >6 log10CFU/ml
Cell membrane [9]
  Activity: Active
Staphylococcus aureus [10]
  MIC: 4 µg/mL (≈ 12.5 µM)
MCF7
  IC50: 72.5 µg/mL (≈ 226 µM)
Escherichia coli [11]
  Activity: Active
Staphylococcus aureus [12]
  Activity: Active
Staphylococcus aureus [13]
  Activity: inactive
Escherichia coli [14]
  Activity: Active
